The species named for one test is Sus scrofa. The test can be described thus: Inhibition of pig brain CK1 delta/epsilon using RRKHAAIGpSAYSITA as substrate at 10 uM. Summed up: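 Native CK1δ/ε from porcine brain, assayed in 3-fold diluted buffer C with 25 μM CKS peptide substrate. 15 μM ATP final, 30 C. Activity is percent of uninhibited control after blank subtraction, with DMSO controls. Inhibitor tested over a range of concentrations up to 10 μM.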

In test [1] the target is Serine/threonine-protein kinase pim-1 (Homo sapiens, UniProt P11309). Briefly: Inhibition of human recombinant Pim1. Summed up: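 Kinase assayed in buffer C (25 mM Mops pH 7.2, 60 mM beta-glycerophosphate, 30 mM p-nitrophenylphosphate, 15 mM MgCl2, 5 mM EGTA, 1 mM DTT, 0.1 mM vanadate) with 1 mg/mL histone H1. DMSO controls.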
The target of test [2] is Dual specificity protein kinase CLK3 (Mus musculus, UniProt O35492). Briefly: Inhibition of mouse recombinant GST-tagged CLK3 using GRSRSRSRSRSR as substrate. An outline of the steps: (§1)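 Mouse GST-fusion CLK1 or CLK3 expressed in E. coli. Assay buffer A (Tris-HCl pH 7.5, MgCl2, EGTA, DTT, heparin) plus 0.15 mg/mL BSA. RS peptide 1 μg/assay, 15 μM ATP final, 30 C. Blank subtracted; activity expressed as percent of activity without inhibitor. DMSO controls. Concentration range up to 10 μM.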

Test [3] deals with Dual specificity protein kinase CLK1 (Mus musculus, UniProt P22518). The test can be described thus: Inhibition of mouse recombinant GST-tagged CLK1 using GRSRSRSRSRSR as substrate. Summed up:
as §1

For test [4], the system named is Cyclin-dependent kinase 5/p25 (Homo sapiens). The test can be described thus: Inhibition of human recombinant CDK5/p25 at 10 uM.
Test [5] addresses Cyclin-dependent kinase 5/CDK5 activator 1 (Homo sapiens) (UniProt Q00535+Q15078). Briefly: Inhibition of human recombinant CDK5/p25 at 10 uM. Type of test: protein-complex assay. An outline of the steps:
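Kinase assayed in buffer C (25 mM Mops pH 7.2, 60 mM beta-glycerophosphate, 30 mM p-nitrophenylphosphate, 15 mM MgCl2, 5 mM EGTA, 1 mM DTT, 0.1 mM vanadate) with 1 mg/mL histone H1. 15 μM ATP final, 30 C. Activity is percent of activity without inhibitor, after blank subtraction. DMSO controls.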

Test [6] deals with T1, Dual specificity tyrosine-phosphorylation-regulated kinase 2 (Homo sapiens, UniProt Q92630).
T1 sequence (Q92630 whole entry): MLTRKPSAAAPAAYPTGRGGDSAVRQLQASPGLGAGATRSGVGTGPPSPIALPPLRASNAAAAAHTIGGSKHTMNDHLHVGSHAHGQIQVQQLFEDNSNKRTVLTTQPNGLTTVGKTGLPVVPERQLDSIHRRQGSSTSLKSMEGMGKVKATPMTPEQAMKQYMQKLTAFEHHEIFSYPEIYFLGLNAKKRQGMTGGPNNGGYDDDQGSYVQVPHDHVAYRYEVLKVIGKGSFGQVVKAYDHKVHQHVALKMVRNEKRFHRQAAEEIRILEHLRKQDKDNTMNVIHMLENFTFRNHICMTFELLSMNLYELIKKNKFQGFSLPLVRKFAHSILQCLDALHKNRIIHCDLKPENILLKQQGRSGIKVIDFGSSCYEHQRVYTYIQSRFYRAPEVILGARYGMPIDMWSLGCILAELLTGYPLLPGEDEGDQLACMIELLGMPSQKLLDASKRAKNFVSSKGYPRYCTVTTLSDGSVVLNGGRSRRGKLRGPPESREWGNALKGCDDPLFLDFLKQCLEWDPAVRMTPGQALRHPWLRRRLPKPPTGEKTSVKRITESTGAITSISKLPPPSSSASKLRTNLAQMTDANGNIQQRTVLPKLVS
The test can be described thus: Inhibition of human recombinant GST-tagged DYRK2 using KKISGRLSPIMTEQ as substrate and [gamma32]-ATP after 30 mins by scintillation counting. An outline of the steps: (§2)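 GST fusion kinases expressed in E. coli and purified on glutathione-agarose; DYRK1A is rat, DYRK2 is human. Assay buffer A (25 mM Tris-HCl pH 7.5, 10 mM MgCl2, 1 mM EGTA, 1 mM DTT, 50 μg/mL heparin) plus 0.15 mg/mL BSA. Product captured on P81 paper, washed in 1% phosphoric acid, scintillation counted. Activity expressed as percent of uninhibited control.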

The target of test [7] is Dual specificity protein kinase CLK1 (Homo sapiens) (UniProt P49759). The test can be described thus: Inhibition of CLK1 transfected in human HeLa cells assessed as increase in exon inclusion ratio after 24 hrs by RT-PCR analysis. In kind it is cell-based. Summed up:
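HeLa cells were transfected with […], with kinase-dead CLK1/K190R as comparator. Inhibitors at varying doses were added 3 h post-transfection, with 0.5% DMSO final in all cultures. Cells were harvested 24 h post-transfection, total RNA was extracted, and E1A splicing products were analysed by RT-PCR. Isoform molar ratios were measured by Bioanalyzer to give the exon inclusion ratio. Three independent samples were used.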

Test [8] deals with Dual specificity tyrosine-phosphorylation-regulated kinase 1A (Rattus norvegicus, UniProt Q63470). Briefly: Inhibition of rat recombinant GST-tagged DYRK1A using KKISGRLSPIMTEQ as substrate and [gamma32]-ATP after 30 mins by scintillation counting. An outline of the steps:
as §2

Test [9] addresses Glycogen synthase kinase-3 alpha/beta (Sus scrofa). Briefly: Inhibition of pig brain GSK-3alpha/beta.
The target of test [10] is Dual specificity protein kinase CLK3 (Mus musculus) (UniProt O35492). The test can be described thus: Inhibition of mouse recombinant GST-tagged CLK3 using GRSRSRSRSRSR as substrate at 10 uM. An outline of the steps: as §1
Test [11] deals with Dual specificity protein kinase CLK1 (Mus musculus) (UniProt P22518). The test can be described thus: Inhibition of mouse recombinant GST-tagged CLK1 using GRSRSRSRSRSR as substrate at 10 uM. Summed up:
as §1

Test [12] addresses Dual specificity tyrosine-phosphorylation-regulated kinase 1A (Rattus norvegicus) (UniProt Q63470). The test can be described thus: Inhibition of rat recombinant GST-tagged DYRK1A using KKISGRLSPIMTEQ as substrate and [gamma32]-ATP at 10 uM after 30 mins by scintillation counting. Summed up:
(§3)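 GST fusion kinases expressed in E. coli and purified on glutathione-agarose; DYRK1A is rat, DYRK2 is human. Assay buffer A (25 mM Tris-HCl pH 7.5, 10 mM MgCl2, 1 mM EGTA, 1 mM DTT, 50 μg/mL heparin) plus 0.15 mg/mL BSA. Woodtide 1.5 μg/assay with 15 μM [γ-33P]ATP, 30 min at 30 C. Product captured on P81 paper, washed in 1% phosphoric acid, scintillation counted. Activity expressed as percent of uninhibited control.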

The target in test [13] is T2, Dual specificity tyrosine-phosphorylation-regulated kinase 2 (Homo sapiens) (UniProt Q92630).
T2 sequence (whole entry): T1 sequence (Q92630 whole entry)
The test can be described thus: Inhibition of human recombinant GST-tagged DYRK2 using […] as substrate and [gamma32]-ATP at 10 uM after 30 mins by scintillation counting. Summed up:
as §3

Calls of active or inactive are those of the source. No cut-off for these calls is given here.

The term IC50 denotes the concentration at which inhibition is half-maximal.

Chain of Dual specificity protein kinase CLK3 (Mus musculus) (O35492 whole entry): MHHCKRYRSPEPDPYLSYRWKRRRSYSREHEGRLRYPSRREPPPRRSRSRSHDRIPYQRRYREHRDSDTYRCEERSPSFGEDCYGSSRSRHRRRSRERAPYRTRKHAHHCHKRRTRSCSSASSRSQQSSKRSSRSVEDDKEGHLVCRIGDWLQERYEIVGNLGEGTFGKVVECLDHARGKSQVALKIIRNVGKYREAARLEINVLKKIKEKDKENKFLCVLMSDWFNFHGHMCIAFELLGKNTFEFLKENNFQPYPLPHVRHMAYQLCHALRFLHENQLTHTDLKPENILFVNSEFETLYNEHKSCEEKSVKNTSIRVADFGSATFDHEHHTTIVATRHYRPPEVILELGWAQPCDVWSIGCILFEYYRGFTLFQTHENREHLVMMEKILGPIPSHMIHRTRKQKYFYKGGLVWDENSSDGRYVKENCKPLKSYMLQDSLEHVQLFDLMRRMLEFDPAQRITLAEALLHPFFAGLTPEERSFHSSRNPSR
Chain of Dual specificity protein kinase CLK3 (O35492 whole entry, the tested form may be a part): as the sequence (O35492 whole entry) above
Chain of Dual specificity protein kinase CLK1 (P22518 whole entry): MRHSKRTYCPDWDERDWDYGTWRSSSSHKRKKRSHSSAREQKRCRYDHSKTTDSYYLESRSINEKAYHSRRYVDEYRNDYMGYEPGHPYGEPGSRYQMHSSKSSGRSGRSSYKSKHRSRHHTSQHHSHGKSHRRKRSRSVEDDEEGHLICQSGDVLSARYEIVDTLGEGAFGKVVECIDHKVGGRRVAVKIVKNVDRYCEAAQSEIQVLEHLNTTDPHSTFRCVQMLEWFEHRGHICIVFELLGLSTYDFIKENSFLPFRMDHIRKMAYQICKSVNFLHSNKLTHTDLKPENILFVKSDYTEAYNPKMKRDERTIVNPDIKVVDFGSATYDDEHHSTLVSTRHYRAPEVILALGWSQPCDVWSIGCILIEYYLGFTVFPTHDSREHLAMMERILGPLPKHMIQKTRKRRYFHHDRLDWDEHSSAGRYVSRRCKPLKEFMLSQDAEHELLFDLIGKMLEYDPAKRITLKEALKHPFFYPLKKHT
Chain of Dual specificity protein kinase CLK1 (Mus musculus) (P22518 whole entry, looked up): as the sequence (P22518 whole entry) above
Chain of Cyclin-dependent kinase 5/CDK5 activator 1 (Homo sapiens) (Q00535 whole entry): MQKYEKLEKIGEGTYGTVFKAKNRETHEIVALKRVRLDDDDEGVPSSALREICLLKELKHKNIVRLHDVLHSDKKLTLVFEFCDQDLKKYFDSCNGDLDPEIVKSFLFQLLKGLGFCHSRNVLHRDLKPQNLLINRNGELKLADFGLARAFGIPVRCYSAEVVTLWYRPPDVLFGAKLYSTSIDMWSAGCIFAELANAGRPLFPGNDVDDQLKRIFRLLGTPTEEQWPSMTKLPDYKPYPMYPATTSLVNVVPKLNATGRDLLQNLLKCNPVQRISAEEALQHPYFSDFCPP
Chain of Cyclin-dependent kinase 5/CDK5 activator 1 (Homo sapiens) (Q15078 99-307 partner limits assumed): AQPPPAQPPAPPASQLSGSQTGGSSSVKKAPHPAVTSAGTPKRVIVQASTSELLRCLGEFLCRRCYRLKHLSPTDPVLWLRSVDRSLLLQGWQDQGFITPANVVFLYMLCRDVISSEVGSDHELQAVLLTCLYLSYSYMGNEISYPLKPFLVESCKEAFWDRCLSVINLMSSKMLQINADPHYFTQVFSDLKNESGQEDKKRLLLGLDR
Chain of Serine/threonine-protein kinase pim-1 (P11309 whole entry, the tested form may be a part): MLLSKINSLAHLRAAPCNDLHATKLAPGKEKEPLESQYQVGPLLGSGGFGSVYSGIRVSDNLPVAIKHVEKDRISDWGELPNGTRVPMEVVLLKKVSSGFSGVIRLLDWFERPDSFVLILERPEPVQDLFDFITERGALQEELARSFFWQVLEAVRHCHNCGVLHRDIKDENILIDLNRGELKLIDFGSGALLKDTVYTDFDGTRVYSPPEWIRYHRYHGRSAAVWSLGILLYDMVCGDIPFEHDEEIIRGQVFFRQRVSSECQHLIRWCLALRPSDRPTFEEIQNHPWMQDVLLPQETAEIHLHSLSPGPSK
Chain of Dual specificity protein kinase CLK1 (Homo sapiens) (P49759 whole entry, looked up, canonical isoform): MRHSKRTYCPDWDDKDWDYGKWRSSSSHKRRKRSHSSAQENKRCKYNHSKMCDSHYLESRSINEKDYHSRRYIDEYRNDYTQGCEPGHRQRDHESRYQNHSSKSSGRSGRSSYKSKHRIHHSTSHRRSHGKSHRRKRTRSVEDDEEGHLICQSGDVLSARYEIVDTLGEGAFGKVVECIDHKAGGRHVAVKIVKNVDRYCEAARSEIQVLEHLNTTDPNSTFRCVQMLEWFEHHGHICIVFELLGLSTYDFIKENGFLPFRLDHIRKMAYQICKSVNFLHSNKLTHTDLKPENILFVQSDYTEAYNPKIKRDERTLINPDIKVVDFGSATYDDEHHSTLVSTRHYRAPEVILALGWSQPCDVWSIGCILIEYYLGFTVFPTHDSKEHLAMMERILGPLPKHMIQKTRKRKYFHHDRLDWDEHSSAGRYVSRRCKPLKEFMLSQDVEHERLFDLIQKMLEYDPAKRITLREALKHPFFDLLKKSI

`CCCNC1=N/C(=C\c2ccccc2O)C(=O)N1C`: the inhibition result (in the test listed under Sus scrofa; in [4]; in test [5]) was “inactive” each time. For the same compound, the IC50 in [1], in test [2], in [3] and in test [6] was > 10000 nM each time.
As for `CCN1/C(=C/C(C)=O)Sc2ccc(OC)cc21`, in test [7], the “increase in exon inclusion ratio” value is “Dose-dependent effect”.
As to `CC[C@H](CO)Nc1nc(NCc2ccccc2)c2ncn(C(C)C)c2n1`, the “increase in exon inclusion ratio” value in test [7] was “inactive”.
Turning to `CCCNC1=N/C(=C\c2ccc3c(c2)OCO3)C(=O)N1c1ccccc1`, the inhibition result (in the test listed under Sus scrofa; in test [5]) was “inactive” in each case. Further, the IC50 in test [8], in [1], in test [2], in test [3] and in [6] was > 10000 nM throughout.
Turning to `COc1ccc2c(c1)[nH]c1c(C)nccc12`, the “increase in exon inclusion ratio” value in test [7] was “Dose-dependent effect”.
Turning to `CCOC(=O)C(=O)NC1=N/C(=C\c2ccc3c(c2)OCO3)C(=O)N1C`, the half-inhibitory concentration (IC50) is > 10000 nM in test [9]; 6100 nM in test [8]; 7000 nM in test [1]; > 10000 nM in test [2]; 3100 nM in [3]; 6500 nM in [6]. Besides, the inhibition result (in the test listed under Sus scrofa; in [4]) was “inactive” in each case.
`CCNC1=N/C(=C\c2ccc3c(c2)OCO3)C(=O)N1`: the IC50 in test [9] was determined as 2400 nM; in [8], 410 nM; in test [1], 3100 nM; in test [2], 3700 nM; in test [3] it was 400 nM; in [6], 160 nM. For the same compound, the inhibition result (in the test filed under Sus scrofa; in test [4]) was “inactive” each time.
For the compound `CN1C(=O)/C(=C/c2ccc3c(c2)OCO3)N=C1NCCN1CCOCC1`, the IC50 is 4000 nM in test [9]; 1200 nM in test [8]; 6200 nM in test [1]; 8000 nM in [2]; 80 nM in test [3]; 1600 nM in [6]. The inhibition entry (in the test listed under Sus scrofa; in test [4]) was “inactive” throughout.
Consider `CCCNC1=N/C(=C\c2ccccc2)C(=O)N1C`, for which the inhibition entry (in the test filed under Sus scrofa; in test [10]; in test [4]; in test [11]; in test [12]; in [5]) was “inactive” throughout. For the same compound, the inhibition entry in test [13] was “inactive”. Also, the IC50 in [1] is > 10000 nM.
For `CCCNC1=N/C(=C\c2cc(OC)c(OC)c(OC)c2)C(=O)N1C`, the inhibition entry (in the test listed under Sus scrofa; in [10]; in [4]; in test [12]; in test [5]) was “inactive” each time. Moreover, the IC50 in [1], in test [3] and in test [6] was > 10000 nM in each case.
Take `C=CCNC1=N/C(=C\c2ccc3c(c2)OCO3)C(=O)N1C`: the IC50 was determined as 1600 nM in test [9]; 440 nM in [8]; 4200 nM in test [1]; 880 nM in test [2]; 200 nM in [3]; 620 nM in test [6]. For the same compound, the inhibition result (in the test filed under Sus scrofa; in [4]) was “inactive” each time.
Regarding `CCCNC1=N/C(=C\c2ccc3c(c2)OCO3)C(=O)N1CCC`, the inhibition result (in the test listed under Sus scrofa; in test [10]; in test [11]; in test [5]) was “inactive” throughout. For the same compound, the results for the 50% inhibitory concentration (IC50) in test [8], in test [1] and in test [6] were > 10000 nM, > 10000 nM and 2100 nM, respectively.
Take `CC(C)CCNC1=N/C(=C\c2ccc3c(c2)OCO3)C(=O)N1C`: the concentration for half-maximal inhibition (IC50) in test [9] turned out to be 2000 nM; in test [8], 460 nM; in test [1], 2100 nM; in test [2] it was 960 nM; in test [3] it was 160 nM; in test [6], 560 nM. The inhibition entry (in the test listed under Sus scrofa; in [4]) was “inactive” throughout.
For `CCCNC1=N/C(=C\c2ccc3c(c2)OC(F)(F)O3)C(=O)N1C`, the inhibition entry (in the test listed under Sus scrofa; in test [10]; in test [4]; in test [11]; in [12]; in test [5]) was “inactive” throughout. For the same compound, the inhibition result in [13] was “inactive”. In addition, the IC50 in test [1] is > 10000 nM.
As for `CN1C(=O)/C(=C/c2ccc3c(c2)OCO3)N=C1NCc1ccccc1`, the IC50 in [9] was > 10000 nM; in test [8], 380 nM; in test [1], 3700 nM; in test [2], 940 nM; in [3] it was 200 nM; in [6], 560 nM. The inhibition result (in the test filed under Sus scrofa; in [4]) was “inactive” in each case.
On to `CCCNC1=N/C(=C\c2ccc3c(c2)OCO3)C(=O)N1`, for which the IC50 in [9] was 7300 nM; in [8] it was 240 nM; in test [1] it was 2500 nM; in test [2] it was 2200 nM; in test [3] it was 130 nM; in test [6] it was 120 nM. For the same compound, the inhibition entry (in the test listed under Sus scrofa; in test [4]) was “inactive” throughout.
As to `COc1ccc(NC2=N/C(=C\c3ccc4c(c3)OCO4)C(=O)N2C)cc1`, the IC50 in [9] was 700 nM; in test [8], 240 nM; in [1], 4100 nM; in test [2] it was > 10000 nM; in test [3] it was 450 nM; in [6], 510 nM. For the same compound, the inhibition result (in the test listed under Sus scrofa; in test [4]) was “inactive” each time.
